Columns and labels:
[1] = biological target: T1, M-phase inducer phosphatase 1 (Homo sapiens, UniProt P30304); assay: Inhibition of CDC25a
T1 sequence (P30304 whole entry): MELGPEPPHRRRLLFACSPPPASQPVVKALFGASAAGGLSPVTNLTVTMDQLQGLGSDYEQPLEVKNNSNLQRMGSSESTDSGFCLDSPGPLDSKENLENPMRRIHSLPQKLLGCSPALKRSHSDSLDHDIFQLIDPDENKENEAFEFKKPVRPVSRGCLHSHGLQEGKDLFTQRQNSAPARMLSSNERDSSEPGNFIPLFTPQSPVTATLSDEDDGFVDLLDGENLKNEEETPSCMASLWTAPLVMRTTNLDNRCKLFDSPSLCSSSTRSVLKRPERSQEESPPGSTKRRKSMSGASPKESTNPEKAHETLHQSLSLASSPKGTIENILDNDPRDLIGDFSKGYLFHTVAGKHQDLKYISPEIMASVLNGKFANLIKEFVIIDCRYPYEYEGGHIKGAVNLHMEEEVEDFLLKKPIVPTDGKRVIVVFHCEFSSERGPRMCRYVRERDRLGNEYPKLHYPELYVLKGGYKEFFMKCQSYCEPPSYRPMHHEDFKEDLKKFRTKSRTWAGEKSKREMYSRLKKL
In short: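 Recombinant CDC25A, pre-incubated 10-15 min with inhibitor in 50 mM Tris, 50 mM NaCl, 0.1 mM EDTA, 2 mM DTE, 0.025% NP-40. Started with p-nitrophenyl phosphate at 50 mM final. Inhibitor at 100-3.125 µM in 2-fold steps. Rate was taken from the A405 slope versus an uninhibited control, in quadruplicate. IC50 came from linear extrapolation against log concentration.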

[2] = biological target: Dual specificity protein phosphatase 3 (Homo sapiens, UniProt P51452); assay: Inhibition of VHR
In short: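 VHR in 25 mM MOPS, 5 mM EDTA, 2 mM DTE, 0.025% NP-40, pre-incubated 10-15 min with inhibitor at 100-3.125 µM (2-fold). Reaction started with 1 mM p-nitrophenyl phosphate. Rate from the A405 slope versus control, in quadruplicate. IC50 was derived by linear extrapolation of velocity against log inhibitor concentration.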

[3] = biological target: T2, Low molecular weight protein-tyrosine phosphatase A (Mycobacterium tuberculosis, UniProt P9WIA1); assay: Inhibition of Mycobacterium tuberculosis ptpA
T2 sequence (P9WIA1 whole entry): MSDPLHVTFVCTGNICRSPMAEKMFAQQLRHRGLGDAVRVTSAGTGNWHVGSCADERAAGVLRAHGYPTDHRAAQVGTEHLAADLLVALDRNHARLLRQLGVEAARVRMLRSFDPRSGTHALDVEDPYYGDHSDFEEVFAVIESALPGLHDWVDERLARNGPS
In short: (§1)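 MptpA or MptpB was expressed in E. coli BL21(DE3) with 1 mM IPTG for 4 h at 25 °C, then purified by Ni-NTA and Superdex 75 gel filtration. Enzyme was pre-incubated 10-15 min with inhibitor (100-3.125 µM, 2-fold) in 25 mM HEPES, 50 mM NaCl, 2.5 mM EDTA, 2 mM DTE, 0.025% NP-40. Reaction used 1 mM p-nitrophenyl phosphate, read as A405 slope, quadruplicate, IC50 from log-concentration extrapolation.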

[4] = biological target: T3, Phosphotyrosine-protein phosphatase PTPB (Mycobacterium tuberculosis, UniProt P96830); assay: Inhibition of Mycobacterium tuberculosis ptpb; in short: as §1
T3 sequence (P96830 whole entry): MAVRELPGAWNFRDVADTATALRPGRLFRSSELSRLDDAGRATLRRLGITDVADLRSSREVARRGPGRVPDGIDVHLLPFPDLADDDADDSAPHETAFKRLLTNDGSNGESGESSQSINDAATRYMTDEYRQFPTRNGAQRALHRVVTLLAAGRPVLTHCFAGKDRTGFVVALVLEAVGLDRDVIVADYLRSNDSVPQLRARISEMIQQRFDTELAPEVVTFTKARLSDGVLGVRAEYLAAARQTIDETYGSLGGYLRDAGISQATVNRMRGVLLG

[5] = biological target: T4, Tyrosine-protein phosphatase non-receptor type 1 (Homo sapiens, UniProt P18031); assay: Inhibition of PTP1b
T4 sequence (P18031 whole entry): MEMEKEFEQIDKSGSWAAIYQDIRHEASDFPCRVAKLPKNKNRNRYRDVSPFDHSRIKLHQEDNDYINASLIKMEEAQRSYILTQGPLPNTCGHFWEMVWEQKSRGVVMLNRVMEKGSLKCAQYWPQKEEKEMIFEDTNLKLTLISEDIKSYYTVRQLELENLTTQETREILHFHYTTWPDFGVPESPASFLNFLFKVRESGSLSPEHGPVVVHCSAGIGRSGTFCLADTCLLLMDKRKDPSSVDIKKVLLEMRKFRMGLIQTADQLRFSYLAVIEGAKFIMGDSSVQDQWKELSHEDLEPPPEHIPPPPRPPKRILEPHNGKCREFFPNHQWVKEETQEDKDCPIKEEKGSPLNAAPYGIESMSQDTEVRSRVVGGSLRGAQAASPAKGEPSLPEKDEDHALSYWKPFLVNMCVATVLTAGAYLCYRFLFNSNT
In short: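 PTP1b pre-incubated 10-15 min with inhibitor (2-fold series, 100 down to 3.125 µM) in 25 mM HEPES, 50 mM NaCl, 2.5 mM EDTA, 2 mM DTE, 0.025% NP-40. Reaction started with 1 mM p-nitrophenyl phosphate. Velocity from the A405 slope relative to an inhibitor-free control, quadruplicates. IC50 by linear extrapolation of velocity versus log concentration, with 100 µM as the upper limit.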

[6] = biological target: T5, Tyrosine-protein phosphatase non-receptor type 11 (Homo sapiens, UniProt Q06124); assay: Inhibition of SHP2
T5 sequence (Q06124 whole entry): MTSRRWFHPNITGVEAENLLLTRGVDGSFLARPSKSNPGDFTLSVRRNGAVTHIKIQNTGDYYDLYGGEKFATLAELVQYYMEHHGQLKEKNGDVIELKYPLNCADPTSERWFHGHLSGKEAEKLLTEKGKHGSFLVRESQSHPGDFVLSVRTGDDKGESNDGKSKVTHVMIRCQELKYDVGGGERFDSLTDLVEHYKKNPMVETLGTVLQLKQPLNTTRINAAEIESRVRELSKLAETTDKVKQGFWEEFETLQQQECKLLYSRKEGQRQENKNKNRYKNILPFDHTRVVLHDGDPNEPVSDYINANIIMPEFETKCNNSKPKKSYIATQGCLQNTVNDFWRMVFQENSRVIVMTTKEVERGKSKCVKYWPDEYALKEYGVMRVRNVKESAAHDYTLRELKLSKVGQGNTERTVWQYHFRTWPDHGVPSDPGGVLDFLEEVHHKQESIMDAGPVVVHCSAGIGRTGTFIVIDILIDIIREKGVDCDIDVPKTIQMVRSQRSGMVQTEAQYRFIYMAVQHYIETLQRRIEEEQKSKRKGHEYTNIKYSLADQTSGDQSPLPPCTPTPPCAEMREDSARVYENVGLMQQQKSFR
In short: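 SHP2 pre-incubated 10-15 min with a 2-fold inhibitor series (100-3.125 µM) in buffer with 2 mM DTE and 0.025% NP-40. Reaction used 1 mM p-nitrophenyl phosphate. Enzyme was set to give 1-2 OD405/h. Velocity was taken from the A405 slope, with quadruplicate wells. IC50 came from linear extrapolation against log concentration.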

Chain of Dual specificity protein phosphatase 3 (P51452 whole entry): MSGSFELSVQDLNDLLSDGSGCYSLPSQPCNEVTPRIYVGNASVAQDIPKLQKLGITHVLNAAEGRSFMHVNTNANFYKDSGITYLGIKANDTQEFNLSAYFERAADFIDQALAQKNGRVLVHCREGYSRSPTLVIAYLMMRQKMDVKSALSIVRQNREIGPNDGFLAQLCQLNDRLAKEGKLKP

SMILES | IC50 [1] [µM] | IC50 [2] [µM] | IC50 [3] [µM] | IC50 [4] [µM] | IC50 [5] [µM] | IC50 [6] [µM]
CC[C@H](C)[C@H](NC(=O)N[C@@H]1CCCCNC(=O)[C@H](Cc2ccccc2)NC(=O)[C@H](Cc2c[nH]c3ccccc23)N(C)C(=O)[C@H](CC(C)C)NC(=O)[C@H]([C@@H](C)CC)NC1=O)C(=O)O | > 100 | > 100 | > 100 | 7.3 |  | 
CC[C@H](C)[C@H](NC(=O)N[C@H]1CCCCNC(=O)[C@H](Cc2ccccc2)NC(=O)[C@H](Cc2c[nH]c3ccccc23)N(C)C(=O)[C@H](CC(C)C)NC(=O)[C@H]([C@@H](C)CC)NC1=O)C(=O)O |  |  |  |  | > 100 | > 100
CC[C@H](C)[C@H](NC(=O)N[C@@H]1CCCCNC(=O)[C@H](Cc2ccccc2)NC(=O)[C@H](Cc2c[nH]c3ccccc23)N(C)C(=O)[C@H](CC(C)C)NC(=O)[C@H](C(C)C)NC1=O)C(=O)O [BRUNSVICAMIDE A] | > 100 | > 100 | > 100 | 64.2 |  | 
CC[C@H](C)[C@H](NC(=O)N[C@H]1CCCCNC(=O)[C@H](Cc2ccccc2)NC(=O)[C@H](Cc2c[nH]c3ccccc23)N(C)C(=O)[C@H](CC(C)C)NC(=O)[C@H](C(C)C)NC1=O)C(=O)O [BRUNSVICAMIDE A] |  |  |  |  | > 100 | > 100
